Measurements taken from PMC9037807 (RSC Advances, 2021).

Assays:
ovine COX-1 = molecular target: T1, ovine COX-1 (Ovis aries, UniProt P05979); experiment: In vitro cyclooxygenase; type: biochemical
T1 sequence (P05979 25-600): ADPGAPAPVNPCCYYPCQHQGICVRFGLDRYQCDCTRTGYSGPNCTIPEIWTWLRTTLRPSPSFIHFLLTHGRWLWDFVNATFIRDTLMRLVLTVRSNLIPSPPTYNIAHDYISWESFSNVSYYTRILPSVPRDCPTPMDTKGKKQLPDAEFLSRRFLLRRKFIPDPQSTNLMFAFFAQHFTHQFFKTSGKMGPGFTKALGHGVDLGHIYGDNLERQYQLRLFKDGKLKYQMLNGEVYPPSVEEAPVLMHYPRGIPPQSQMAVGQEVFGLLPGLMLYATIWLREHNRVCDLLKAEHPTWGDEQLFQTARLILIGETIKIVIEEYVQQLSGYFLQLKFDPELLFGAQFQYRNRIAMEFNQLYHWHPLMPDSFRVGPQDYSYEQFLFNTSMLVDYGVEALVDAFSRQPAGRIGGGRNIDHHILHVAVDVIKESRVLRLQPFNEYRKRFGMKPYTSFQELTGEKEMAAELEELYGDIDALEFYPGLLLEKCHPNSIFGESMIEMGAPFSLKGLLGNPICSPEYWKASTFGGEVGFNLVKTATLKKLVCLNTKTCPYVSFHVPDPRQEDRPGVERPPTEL

ovine COX-2 = molecular target: T2, ovine COX-2 (Ovis aries, UniProt P79208); experiment: In vitro cyclooxygenase; type: biochemical; settings: for Selectivity index (SI): COX-1 IC50/COX-2 IC50
T2 sequence (P79208 17-603): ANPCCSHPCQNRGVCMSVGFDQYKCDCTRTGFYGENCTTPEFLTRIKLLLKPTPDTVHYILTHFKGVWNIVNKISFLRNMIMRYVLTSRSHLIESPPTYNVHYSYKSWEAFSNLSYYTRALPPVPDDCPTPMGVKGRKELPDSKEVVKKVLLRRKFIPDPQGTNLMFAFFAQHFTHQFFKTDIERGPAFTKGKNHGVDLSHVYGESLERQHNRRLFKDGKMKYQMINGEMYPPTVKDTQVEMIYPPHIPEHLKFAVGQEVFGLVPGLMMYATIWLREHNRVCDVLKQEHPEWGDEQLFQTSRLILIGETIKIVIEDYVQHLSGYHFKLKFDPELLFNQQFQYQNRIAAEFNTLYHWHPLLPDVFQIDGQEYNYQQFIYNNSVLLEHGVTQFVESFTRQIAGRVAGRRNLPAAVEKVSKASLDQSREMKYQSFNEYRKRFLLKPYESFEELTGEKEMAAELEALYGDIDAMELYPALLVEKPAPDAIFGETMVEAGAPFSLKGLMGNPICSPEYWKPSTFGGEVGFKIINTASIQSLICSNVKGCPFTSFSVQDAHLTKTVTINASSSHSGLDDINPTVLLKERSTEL

[1] = system: carrageenan-induced rat paw edema; experiment: Carrageenan-induced rat paw edema model; type: in vivo; settings: 10 mg kg−1 po, n = 4; for Edema inhibition %, 1 h / Edema thickness ± SEM, 1 h: 1 h after carrageenan injection; for Edema inhibition %, 3 h / Edema thickness ± SEM, 3 h: 3 h after carrageenan injection; for Edema inhibition %, 6 h / Edema thickness ± SEM, 6 h: 6 h after carrageenan injection
Method in brief: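 Rats were dosed orally with test compound (10 mg kg−1) in 5% aqueous DMSO (v/v). […] Thirty minutes after dosing, 0.02 ml of 1% carrageenan was injected sub-plantar. Paw thickness was measured 1, 3 and 6 h after injection, and edema inhibition % was calculated from paw thickness.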

rat stomach = experiment: Ulcerogenic liability; type: in vivo; settings: rats sacrificed 4 h after drug administration
rat's stomach = experiment: Histo-pathological study of glandular and non-glandular stomach; type: in vivo; settings: text description

| SMILES | IC50 (ovine COX-1) [µM] | IC50 (ovine COX-2) [µM] | Selectivity index (SI) (ovine COX-2) | Edema inhibition %, 1 h [1] [%] | Edema thickness ± SEM, 1 h [1] [mm] | Edema inhibition %, 3 h [1] [%] | Edema thickness ± SEM, 3 h [1] [mm] | Edema inhibition %, 6 h [1] [%] | Edema thickness ± SEM, 6 h [1] [mm] | Ulcer index, mean (rat stomach) [mm] | Severity of histopathological lesions of the stomach (in words) (rat's stomach) |
| --- | --- | --- | --- | --- | --- | --- | --- | --- | --- | --- | --- |
| CS(=O)(=O)c1ccc(-c2nc3ccccc3n2CC(=O)N/N=C/c2ccccc2)cc1 [11a, (E)-N′-Benzylidene-2-(2-(4-(methylsulfonyl)phenyl)-1H-benzo[d]imidazol-1-yl) acetohydrazide] | 9.87 | 0.19 | 52 | 60 | 1.048 ± 0.027 | 64 | 0.812 ± 0.037 | 69 | 0.578 ± 0.049 |  |  |
| COc1ccc(/C=N/NC(=O)Cn2c(-c3ccc(S(C)(=O)=O)cc3)nc3ccccc32)cc1 [11c, (E)-N′-(4-Methoxybenzylidene)-2-(2-(4-(methylsulfonyl)phenyl)-1H-benzo[d]imidazol-1-yl) acetohydrazide] | 11.3 | 0.11 | 103 | 81 | 0.487 ± 0.019 | 92 | 0.181 ± 0.013 | 93 | 0.130 ± 0.010 |  |  |
| CS(=O)(=O)c1ccc(-c2nc3ccccc3n2CC(=O)N/N=C/c2ccc(F)cc2)cc1 [11d, (E)-N′-(4-Fluorobenzylidene)-2-(2-(4-(methylsulfonyl)phenyl)-1H-benzo[d]imidazol-1-yl) acetohydrazide] | 10.2 | 0.12 | 85 |  |  | 81 | 0.427 ± 0.017 | 90 | 0.183 ± 0.014 |  |  |
| CS(=O)(=O)c1ccc(-c2nc3cc(Cl)ccc3n2CC(=O)N/N=C/c2ccc(Cl)cc2)cc1 [11f, (E)-N′-(4-Chlorobenzylidene)-2-(5-chloro-2-(4-(methylsulfonyl)phenyl)-1H-benzo[d]imidazol-1-yl) acetohydrazide] | 10.2 | 0.13 | 79 | 78 | 0.577 ± 0.020 | 80 | 0.449 ± 0.008 | 90 | 0.191 ± 0.011 |  |  |
| COc1ccc(/C=N/NC(=O)Cn2c(-c3ccc(S(C)(=O)=O)cc3)nc3cc(Cl)ccc32)cc1 [11g, (E)-N′-(4-Methoxybenzylidene)-2-(5-chloro-2-(4-(methylsulfonyl)phenyl)-1H-benzo[d]imidazol-1-yl) acetohydrazide] | 8.74 | 0.13 | 67 | 61 | 1.017 ± 0.007 | 65 | 0.785 ± 0.018 | 78 | 0.410 ± 0.018 |  |  |
| CS(=O)(=O)c1ccc(-c2nc3cc(Cl)ccc3n2CC(=O)N/N=C/c2ccc(F)cc2)cc1 [11h, (E)-N′-(4-Fluorobenzylidene)-2-(5-chloro-2-(4-(methylsulfonyl)phenyl)-1H-benzo[d]imidazol-1-yl) acetohydrazide] | 7.98 | 0.22 | 36 | 50 | 1.30 ± 0.079 | 52 | 1.063 ± 0.020 | 60 | 0.754 ± 0.026 |  |  |
| Cc1ccc2c(c1)nc(-c1ccc(S(C)(=O)=O)cc1)n2CC(=O)N/N=C/c1ccc(Cl)cc1 [11j, (E)-N′-(4-Chlorobenzylidene)-2-(5-methyl-2-(4-(methylsulfonyl)phenyl)-1H-benzo[d]imidazol-1-yl) acetohydrazide] | 11.2 | 0.11 | 102 | 81 | 0.505 ± 0.022 | 91 | 0.194 ± 0.018 | 93 | 0.129 ± 0.008 |  |  |
| Cc1ccc2c(c1)nc(-c1ccc(S(C)(=O)=O)cc1)n2CC(=O)N/N=C/c1ccc(F)cc1 [11l, (E)-N′-(4-Fluorobenzylidene)-2-(5-methyl-2-(4-(methylsulfonyl)phenyl)-1H-benzo[d]imidazol-1-yl) acetohydrazide] | 7.96 | 0.34 | 23 | 47 | 1.378 ± 0.009 | 51 | 1.102 ± 0.086 | 55 | 0.860 ± 0.010 |  |  |
| C/C(=N\NC(=O)Cn1c(-c2ccc(S(C)(=O)=O)cc2)nc2ccccc21)c1ccccc1 [12a, (E)-2-(2-(4-(Methylsulfonyl)phenyl)-1H-benzo[d]imidazol-1-yl)-N′-(1-phenylethylidene) acetohydrazide] | 8.97 | 0.28 | 32 | 50 | 1.308 ± 0.101 | 54 | 1.017 ± 0.024 | 60 | 0.766 ± 0.006 |  |  |
| C/C(=N\NC(=O)Cn1c(-c2ccc(S(C)(=O)=O)cc2)nc2ccccc21)c1ccc(Cl)cc1 [12b, (E)-N′-(1-(4-Chlorophenyl)ethylidene)-2-(2-(4-(methylsulfonyl)phenyl)-1H-benzo[d]imidazol-1-yl) acetohydrazide] | 12.5 | 0.1 | 125 | 80 | 0.522 ± 0.009 | 89 | 0.240 ± 0.014 | 95 | 0.104 ± 0.005 |  |  |
| C/C(=N\NC(=O)Cn1c(-c2ccc(S(C)(=O)=O)cc2)nc2cc(C)ccc21)c1ccc(Cl)cc1 [12f, (E)-N′-(1-(4-Chlorophenyl)ethylidene)-2-(5-methyl-2-(4-(methylsulfonyl)phenyl)-1H-benzo[d]imidazol-1-yl) acetohydrazide] | 10.9 | 0.19 | 57 | 60 | 1.038 ± 0.014 | 64 | 0.801 ± 0.013 | 70 | 0.563 ± 0.012 |  |  |
| Cc1ccc(-c2cc(C(F)(F)F)nn2-c2ccc(S(N)(=O)=O)cc2)cc1 [Celecoxib, celecoxib, reference compound] |  |  |  | 74 | 0.690 ± 0.017 | 94 | 0.142 ± 0.009 | 96 | 0.070 ± 0.005 | 3.5 | mild lesions |
| COc1ccc2c(c1)c(CC(=O)O)c(C)n2C(=O)c1ccc(Cl)cc1 [Indomethacin, indomethacin, reference compound] |  |  |  |  |  | 96 | 0.083 ± 0.005 | 97 | 0.051 ± 0.004 | 13 | severe lesions |
